{"source": "ChEMBL document CHEMBL1125736", "about": "“N-[(omega-amino-1-hydroxyalkyl)phenyl]methanesulfonamide derivatives with class III antiarrhythmic activity” (1991)", "key": {"[1]": {"tested_on": "Canis familiaris", "test": "Compound was tested in vivo in dogs at a dose of 1.0 mg/kg through intravenous route and number of dogs in which sustained ventricular arrhythmias were induced was recorded.(Base line value-1)"}, "[2]": {"tested_on": "Canis familiaris", "test": "Compound was tested in vivo in dogs at a dose of 0.3 mg/kg through intravenous route and number of dogs in which ventricular fibrillation was induced was recorded.(Base line value-1)"}, "[3]": {"tested_on": "Canis familiaris", "test": "Compound was tested in vivo in dogs at a dose of 0.3 mg/kg through intravenous route and number of dogs in which sustained ventricular arrhythmias were induced was recorded.(Base line value-1)"}, "[4]": {"tested_on": "Canis familiaris", "test": "Conduction time for ventricular refractory period of the second premature stimulus was tested in dogs at a dose of 0.3 mg/kg through intravenous administration. (baseline value- 123+/-4)", "format": "functional, Canis lupus familiaris, Cardiac ventricle"}, "[5]": {"tested_on": "Canis familiaris", "test": "Compound was tested in vivo in dogs at a dose of 0.1 mg/kg through intravenous route and number of dogs in which sustained ventricular arrhythmias were induced was recorded.(Base line value-1)"}, "[6]": {"tested_on": "Canis familiaris", "test": "Compound was tested in vivo in dogs at a dose of 3.0 mg/kg through intravenous route and number of dogs in which ventricular arrhythmias were not indicible was recorded.(Base line value-2)"}, "[7]": {"tested_on": "Canis familiaris", "test": "Compound was tested in vivo in dogs at a dose of 1.0 mg/kg through intravenous route and number of dogs in which ventricular fibrillation was induced was recorded.(Base line value-1)"}, "[8]": {"tested_on": "Canis familiaris", "test": "Conduction time from Q wave to T wave of lead II electrocardiogram corrected for heart rate was tested in dogs at a dose of 0.1 mg/kg through intravenous administration. (baseline value- 352+/-7)", "format": "functional, Canis lupus familiaris"}, "[9]": {"tested_on": "Canis familiaris", "test": "Conduction time from the His bundle to the onset of ventricular depolarizations was tested in dogs at a dose of 3.0 mg/kg through intravenous administration. (baseline value- 17+/-1 )", "format": "functional, Canis lupus familiaris, Cardiac ventricle"}, "[10]": {"tested_on": "Canis familiaris", "test": "Conduction time for ventricular refractory period of the second premature stimulus was tested in dogs at a dose of 1.0 mg/kg through intravenous administration. (baseline value- 123+/-4)", "format": "functional, Canis lupus familiaris, Cardiac ventricle"}, "[11]": {"tested_on": "Canis familiaris", "test": "Conduction time from Q wave to T wave of lead II electrocardiogram corrected for heart rate was tested in dogs at a dose of 1.0 mg/kg through intravenous administration. (baseline value- 352+/-7)", "format": "functional, Canis lupus familiaris"}, "[12]": {"organism": "Oryctolagus cuniculus", "test": "Tested for effective refractory period measured at a pacing rate of 1 Hz in vitro with rabbit heart tissue preparations.", "format": "functional", "summary_of_the_method": "(§1)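 Isolated rabbit heart tissues, all from one heart, each its own baseline; 2 h equilibration, perfusate changed every 15 min, basal stimulation 2 Hz between measurements. Exposed to 10^-7, 10^-6 and 10^-5 M drug, 15 min each; values reported at 10^-5 M as percent change from baseline. Drug solutions prepared daily in glass-distilled water. Force and rate recorded on polygraph.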"}, "[13]": {"tested_on": "Canis familiaris", "test": "Conduction time from the His bundle to the onset of ventricular depolarizations was tested in dogs at a dose of 0.3 mg/kg through intravenous administration. (baseline value- 17+/-1 )", "format": "functional, Canis lupus familiaris, Cardiac ventricle"}, "[14]": {"tested_on": "Canis familiaris", "test": "Compound was tested in vivo in dogs at a dose of 3.0 mg/kg through intravenous route and number of dogs in which ventricular fibrillation was induced was recorded.(Base line value-1)"}, "[15]": {"tested_on": "Canis familiaris", "test": "Compound was tested in vivo in dogs at a dose of 1.0 mg/kg through intravenous route and number of dogs in which nonsustained ventricular arrhythmias were induced was recorded.(Base line value-2)"}, "[16]": {"tested_on": "Canis familiaris", "test": "Conduction time for ventricular refractory period of the first premature stimulus was tested in dogs at a dose of 0.3 mg/kg through intravenous administration. (baseline value- 137+/-4)", "format": "functional, Canis lupus familiaris, Cardiac ventricle"}, "[17]": {"organism": "Oryctolagus cuniculus", "test": "Tested for conduction time measured at a pacing rate of 3 Hz in vitro with rabbit heart tissue preparations.", "format": "functional", "summary_of_the_method": "as §1"}, "[18]": {"tested_on": "Canis familiaris", "test": "Conduction time from the His bundle to the onset of ventricular depolarizations was tested in dogs at a dose of 0.1 mg/kg through intravenous administration. (baseline value- 17+/-1 )", "format": "functional, Canis lupus familiaris, Cardiac ventricle"}, "[19]": {"tested_on": "Canis familiaris", "test": "Compound was tested in vivo in dogs at a dose of 3.0 mg/kg through intravenous route and number of dogs in which nonsustained ventricular arrhythmias were induced was recorded.(Base line value-2)"}, "[20]": {"tested_on": "Canis familiaris", "test": "Compound was tested in vivo in dogs at a dose of 0.3 mg/kg through intravenous route and number of dogs in which nonsustained ventricular arrhythmias were induced was recorded.(Base line value-2)"}, "[21]": {"tested_on": "Canis familiaris", "test": "Conduction time from the atrium to His bundle was tested in dogs at a dose of 0.1 mg/kg through intravenous administration. (baseline value- 73+/-3 )", "format": "functional, Canis lupus familiaris"}, "[22]": {"tested_on": "Canis familiaris", "test": "Conduction time from the atrium to His bundle was tested in dogs at a dose of 0.3 mg/kg through intravenous administration. (baseline value- 73+/-3 )", "format": "functional, Canis lupus familiaris"}, "[23]": {"tested_on": "Canis familiaris", "test": "Conduction time for ventricular refractory period of the second premature stimulus was tested in dogs at a dose of 3.0 mg/kg through intravenous administration. (baseline value- 123+/-4)", "format": "functional, Canis lupus familiaris, Cardiac ventricle"}, "[24]": {"tested_on": "Canis familiaris", "test": "Conduction time for ventricular refractory period of the second premature stimulus was tested in dogs at a dose of 0.1 mg/kg through intravenous administration. (baseline value- 123+/-4)", "format": "functional, Canis lupus familiaris, Cardiac ventricle"}, "[25]": {"tested_on": "Canis familiaris", "test": "Conduction time from Q wave to T wave of lead II electrocardiogram corrected for heart rate was tested in dogs at a dose of 0.3 mg/kg through intravenous administration. (baseline value- 352+/-7)", "format": "functional, Canis lupus familiaris"}, "[26]": {"tested_on": "Canis familiaris", "test": "Conduction time from the His bundle to the onset of ventricular depolarizations was tested in dogs at a dose of 1.0 mg/kg through intravenous administration. (baseline value- 17+/-1 )", "format": "functional, Canis lupus familiaris, Cardiac ventricle"}, "[27]": {"tested_on": "Canis familiaris", "test": "Compound was tested in vivo in dogs at a dose of 0.1 mg/kg through intravenous route and number of dogs in which ventricular arrhythmias were not indicible was recorded.(Base line value-2)"}, "[28]": {"organism": "Oryctolagus cuniculus", "test": "Tested for rate automaticity measured in beats per minute from unpaced right atria of rabbit heart.", "format": "functional", "summary_of_the_method": "as §1"}, "[29]": {"tested_on": "Canis familiaris", "test": "Conduction time from Q wave to T wave of lead II electrocardiogram corrected for heart rate was tested in dogs at a dose of 3.0 mg/kg through intravenous administration. (baseline value- 352+/-7)", "format": "functional, Canis lupus familiaris"}, "[30]": {"organism": "Oryctolagus cuniculus", "test": "Tested for effective refractory period measured at a pacing rate of 3 Hz in vitro with rabbit heart tissue preparations.", "format": "functional", "design": "unit: %", "summary_of_the_method": "as §1"}, "[31]": {"organism": "Oryctolagus cuniculus", "test": "Tested for conduction time measured at a pacing rate of 1 Hz in vitro with rabbit heart tissue preparations.", "format": "functional", "summary_of_the_method": "as §1"}, "[32]": {"tested_on": "Canis familiaris", "test": "Compound was tested in vivo in dogs at a dose of 3.0 mg/kg through intravenous route and number of dogs in which sustained ventricular arrhythmias were induced was recorded.(Base line value-1)"}, "[33]": {"tested_on": "Canis familiaris", "test": "Compound was tested in vivo in dogs at a dose of 0.1 mg/kg through intravenous route and number of dogs in which nonsustained ventricular arrhythmias were induced was recorded.(Base line value-2)"}, "[34]": {"tested_on": "Canis familiaris", "test": "Conduction time for ventricular refractory period of the first premature stimulus was tested in dogs at a dose of 3.0 mg/kg through intravenous administration. (baseline value- 137+/-4)", "format": "functional, Canis lupus familiaris, Cardiac ventricle"}, "[35]": {"tested_on": "Canis familiaris", "test": "Compound was tested in vivo in dogs at a dose of 0.3 mg/kg through intravenous route and number of dogs in which ventricular arrhythmias were not indicible was recorded.(Base line value-2)"}, "[36]": {"tested_on": "Canis familiaris", "test": "Conduction time for ventricular refractory period of the first premature stimulus was tested in dogs at a dose of 0.1 mg/kg through intravenous administration. (baseline value- 137+/-4)", "format": "functional, Canis lupus familiaris, Cardiac ventricle"}, "[37]": {"tested_on": "Canis familiaris", "test": "Compound was tested in vivo in dogs at a dose of 0.1 mg/kg through intravenous route and number of dogs in which ventricular fibrillation was induced was recorded.(Base line value-1)"}, "[38]": {"tested_on": "Canis familiaris", "test": "Compound was tested in vivo in dogs at a dose of 1.0 mg/kg through intravenous route and number of dogs in which ventricular arrhythmias were not indicible was recorded.(Base line value-2)"}, "[39]": {"tested_on": "Canis familiaris", "test": "Conduction time from the atrium to His bundle was tested in dogs at a dose of 1.0 mg/kg through intravenous administration. (baseline value- 73+/-3 )", "format": "functional, Canis lupus familiaris"}, "[40]": {"tested_on": "Canis familiaris", "test": "Conduction time from the atrium to His bundle was tested in dogs at a dose of 3.0 mg/kg through intravenous administration. (baseline value 73+/-3 )", "format": "functional, Canis lupus familiaris"}, "[41]": {"organism": "Oryctolagus cuniculus", "test": "Tested for force of contraction measured in mg at a pacing rate of 2 Hz in vitro with rabbit heart tissue preparations.", "format": "functional", "summary_of_the_method": "as §1"}, "[42]": {"tested_on": "Canis familiaris", "test": "Conduction time for ventricular refractory period of the first premature stimulus was tested in dogs at a dose of 1.0 mg/kg through intravenous administration. (baseline value- 137+/-4)", "format": "functional, Canis lupus familiaris, Cardiac ventricle"}}}
{"smiles": "CCCCN(CCCC)CCCC(O)c1ccc(NS(C)(=O)=O)cc1", "note": "(configuration not stated)", "values": [{"measurement": "number of animals", "setting": "[1]", "value": 0, "unit": "animals"}, {"measurement": "number of animals", "setting": "[2]", "value": 0, "unit": "animals"}, {"measurement": "number of animals", "setting": "[3]", "value": 0, "unit": "animals"}, {"measurement": "Time", "setting": "[4]", "value": 127, "unit": "ms"}, {"measurement": "number of animals", "setting": "[5]", "value": 1, "unit": "animals"}, {"measurement": "number of animals", "setting": "[6]", "value": 0, "unit": "animals"}, {"measurement": "number of animals", "setting": "[7]", "value": 1, "unit": "animals"}, {"measurement": "Time", "setting": "[8]", "value": 370, "unit": "ms"}, {"measurement": "Time", "setting": "[9]", "value": 13, "unit": "ms"}, {"measurement": "Time", "setting": "[10]", "value": 120, "unit": "ms"}, {"measurement": "Time", "setting": "[11]", "value": 361, "unit": "ms"}, {"measurement": "ERP1", "setting": "[12]", "value": 9.5}, {"measurement": "Time", "setting": "[13]", "value": 15, "unit": "ms"}, {"measurement": "number of animals", "setting": "[14]", "value": 0, "unit": "animals"}, {"measurement": "number of animals", "setting": "[15]", "value": 3, "unit": "animals"}, {"measurement": "Time", "setting": "[16]", "value": 147, "unit": "ms"}, {"measurement": "CT3", "setting": "[17]", "value": 5.2}, {"measurement": "Time", "setting": "[18]", "value": 13, "unit": "ms"}, {"measurement": "number of animals", "setting": "[19]", "value": 1, "unit": "animals"}, {"measurement": "number of animals", "setting": "[20]", "value": 4, "unit": "animals"}, {"measurement": "Time", "setting": "[21]", "value": 71, "unit": "ms"}, {"measurement": "Time", "setting": "[22]", "value": 66, "unit": "ms"}, {"measurement": "Time", "setting": "[23]", "value": 115, "unit": "ms"}, {"measurement": "Time", "setting": "[24]", "value": 128, "unit": "ms"}, {"measurement": "Time", "setting": "[25]", "value": 358, "unit": "ms"}, {"measurement": "Time", "setting": "[26]", "value": 15, "unit": "ms"}, {"measurement": "number of animals", "setting": "[27]", "value": 1, "unit": "animals"}, {"measurement": "Rate", "setting": "[28]", "value": -20.3}, {"measurement": "Time", "setting": "[29]", "value": 367, "unit": "ms"}, {"measurement": "ERP3", "setting": "[30]", "value": 10.4}, {"measurement": "CT1", "setting": "[31]", "value": -8.5}, {"measurement": "number of animals", "setting": "[32]", "value": 2, "unit": "animals"}, {"measurement": "number of animals", "setting": "[33]", "value": 2, "unit": "animals"}, {"measurement": "Time", "setting": "[34]", "value": 145, "unit": "ms"}, {"measurement": "number of animals", "setting": "[35]", "value": 2, "unit": "animals"}, {"measurement": "Time", "setting": "[36]", "value": 145, "unit": "ms"}, {"measurement": "number of animals", "setting": "[37]", "value": 0, "unit": "animals"}, {"measurement": "number of animals", "setting": "[38]", "value": 2, "unit": "animals"}, {"measurement": "Time", "setting": "[39]", "value": 64, "unit": "ms"}, {"measurement": "Time", "setting": "[40]", "value": 64, "unit": "ms"}, {"measurement": "FOC", "setting": "[41]", "value": 0}, {"measurement": "Time", "setting": "[42]", "value": 145, "unit": "ms"}]}
